Reference: ChEMBL document CHEMBL3351978, “Optimization of 1,2,4-Triazolopyridines as Inhibitors of Human 11β-Hydroxysteroid Dehydrogenase Type 1 (11β-HSD-1)” (ACS Med Chem Lett, 2014)
Converted amounts (≈) assume the structure as drawn. The source made the active and inactive calls. The calls are words filed in the database; no cut-off is given here.

Experiments:
[1] = test system: HEK293-EBNA; assay: Inhibition of cynomolgus monkey recombinant 11beta-HSD-1 expressed in HEK293 EBNA cells using [3H]-cortisone and NADPH by scintillation proximity assay; format: cell-based; conditions: Macaca fascicularis
[2] = Tmax in Balb/C mouse at 3.5 mg/kg, po; format: ADME, organism-based; set-up: dose 3.5 mg/kg, route oral; conditions: in vivo
Outline: (§1)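 Male Balb/C mice were given a single oral dose of 3.5 mpk in 0.5% methocel/0.1% Tween-80 in water.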

[3] = Stability in human microsomes assessed as parent compound remaining after 30 mins; format: ADME, Microsome; conditions: read-out: Stability
[4] = Solubility at pH 7.4; format: physicochemical; conditions: buffer
[5] = AUC (0 to 8 hrs) in Balb/C mouse at 3.5 mg/kg, po; format: ADME, organism-based; set-up: time < 8 hr, dose 3.5 mg/kg, route oral; conditions: plasma; outline: as §1
[6] = Stability in rat microsomes assessed as parent compound remaining after 30 mins; format: ADME, Microsome; conditions: read-out: Stability
[7] = Cmax in Balb/C mouse at 3.5 mg/kg, po; format: ADME, organism-based; set-up: dose 3.5 mg/kg, route oral; conditions: in vivo; outline: as §1
[8] = Stability in mouse microsomes assessed as parent compound remaining after 30 mins; format: ADME, Microsome; conditions: read-out: Stability
[9] = Stability in […] monkey microsomes assessed as parent compound remaining after 30 mins; format: ADME, Macaca fascicularis, Microsome; conditions: read-out: Stability

Row | SMILES | inhibition [1] | other results
1 | Clc1ccc(C2(c3nnc4c(OC5CCCCC5)cccn34)CC2)cc1 | inactive | –
2 | Clc1ccc(C2(c3nnc4c(C5CC5)cccn34)CC2)cc1 | Active | Tmax [2]: 1 h; remaining at 0.5 h [3]: 100%; solubility [4]: 76 µg/mL (≈ 245 µM); AUC(0-t) at 8 h [5]: 5.6 µM·h; remaining at 0.5 h [6]: 100%; Cmax [7]: 2500 nM; remaining at 0.5 h [8]: 100%; remaining at 0.5 h [9]: 100%
3 | Clc1ccc(C2(c3nnc4c(OCC5CC5)cccn34)CC2)cc1 | Active | –
4 | Cc1cccn2c(C3(c4ccc(Cl)cc4)CC3)nnc12 | Active | –
5 | Clc1ccc(C2(c3nnc4c(C5CCC5)cccn34)CC2)cc1 | Active | –
6 | CC(C)c1cccn2c(C3(c4ccc(Cl)cc4)CC3)nnc12 | Active | –
7 | Clc1ccc(C2(c3nnc4c(OC5CCOCC5)cccn34)CC2)cc1 | Active | –
8 | Clc1ccc(C2(c3nnc4c(OC5CCC5)cccn34)CC2)cc1 | Active | –
